Converted amounts (≈) assume the structure as drawn.
What was measured:
[1] = Water solubility determination; assay type: physicochemical; conditions: saturated solution in water
How it was run: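 A saturated solution of test compound in water was centrifuged. The supernatant was quantified by UPLC with UV detection at 245 nm against calibration curves from known concentrations. The relative value compares the solubilities of the two compounds measured this way.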

MMP-9 = conditions: cited from earlier work
[2] = PK and brain distribution after single iv dose; assay type: in vivo, mice (male C57Bl/6J); conditions: male mice
HepG2 cells = test: XTT cytotoxicity assay; assay type: cell-based
How it was run: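 XTT viability in HepG2 cells, run in triplicate, with IC50 obtained by curve fitting.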

[3] = tested on: red blood cells (horse whole blood); test: Hemolysis of red blood cells; assay type: cell-based; conditions: up to concentrations of 160 μM; 37 °C, 1 h
How it was run: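 Horse whole-blood RBCs were pelleted at 7 000g and washed three times in 0.1 M PBS. Test compound, from DMSO stock, was incubated with RBCs in PBS at final 5–160 μM for 1 h at 37 °C, in duplicate. Controls were Triton X-100 (positive) and DMSO/PBS (negative). Samples were spun at 13 000g, supernatant absorbance was read at 541 nm, and IC50 was calculated from the plotted data.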

[4] = tested on: cortical lesion after controlled cortical impact; conditions: TBI mice; routes of administration and dose regimens different; cited from earlier work
[5] = 2 after single iv dose of 2 (6.3 mg/kg), plasma
[6] = 2 in brain after single iv dose of 2 (6.3 mg/kg)
[7] = 2 in brain after single iv dose of 3 (7.8 mg/kg)
[8] = 2 in plasma after single iv dose of 2 (6.3 mg/kg)
[9] = 2 in plasma after single iv dose of 3 (7.8 mg/kg)

O=S(=O)(CC1CS1)c1ccc(Oc2ccc(O)cc2)cc1 (centres unmarked) [Compound 2, p-hydroxy SB-3CT]
aqueous solubility [1]: 22.2 µg/mL (≈ 68.9 µM)
Ki (MMP-9; MMP-9): 0.16 ± 0.08 µM
brainAUC/plasmaAUC ([2]; 2 after single iv dose of 2 (6.3 mg/kg)): 1.2
CL [2, 5]: 105 mL/min/kg
Vd [2, 5]: 0.850 L/kg
brainAUC/plasmaAUC ([2]; 2 after single iv dose of 3 (7.8 mg/kg)): 0.53
AUC0-last [2, 6]: 232 pmol·min/mg
AUC0-∞ [2, 6]: 235 pmol·min/mg
t1/2α [2, 6]: 3.0 min
t1/2β [2, 6]: 49 min
AUC0-last [2, 7]: 26 pmol·min/mg
AUC0-∞ [2, 7]: 27 pmol·min/mg
t1/2α [2, 7]: 3.1 min
t1/2β [2, 7]: 8.3 min
AUC0-last [2, 8]: 189 µM·min
AUC0-∞ [2, 8]: 195 µM·min
t1/2α [2, 8]: 3.4 min
t1/2β [2, 8]: 45 min
AUC0-last [2, 9]: 49 µM·min
AUC0-∞ [2, 9]: 49 µM·min
t1/2α [2, 9]: 3.0 min
t1/2β [2, 9]: 6.5 min
IC50 (HepG2 cells): 114 ± 1 µM
hemolysis of red blood cells [3]: not observed

O=S(=O)(CC1CS1)c1ccc(Oc2ccccc2)cc1 (centres unmarked) [SB-3CT]
reduction in brain damage [4]: 14%

TIMP-1: tissue inhibitor of matrix metalloproteinase-1
residence time (MMP-9; time the inhibitor remains complexed with the target): 7.9 min

Source: PMC5800744 (ACS chemical neuroscience, 2015)
